{
  "source": "paper PMC5188857",
  "about": "(Brazilian Journal of Medical and Biological Research, 2016)",
  "key": {"[1]": {"details": "cited from earlier work"}, "[2]": {"assay": "Permeability on MDCK-MDR1 cell monolayer", "format": "in vitro ADME", "details": "dog; for Papp B→A at 129 min: MDCK-MDR1; for Papp A→B at 129 min: MDCK-MDR1, Papp apical to basolateral, MDCK-MDR1 monolayer, n=3"}, "Solubility at pH 7.4": {"assay": "Solubility at pH 7.4", "format": "physicochemical", "details": "50 mM sodium phosphate buffer", "method_in_brief": "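Working stock was spiked into 50 mM sodium phosphate buffer, pH 7.4, and held 2 h; concentrations up to 100 µM were tested. Samples were centrifuged at 1,000 g for 20 min at room temperature. Supernatant was diluted 1:1 in acetonitrile and quantified by LC-MS/MS (phenyl column, positive-ion MRM, internal standard).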"}, "[3]": {"assay": "Plasma protein binding by equilibrium dialysis, rat plasma", "format": "in vitro ADME", "details": "10 µM, means±SD, n=6", "method_in_brief": "(§1)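 Equilibrium dialysis used plasma (human or rat) spiked with 10 µM test compound in the donor side against phosphate buffer in the acceptor side. Plates were sealed and incubated 6 h at 37°C, 60 rpm, 5% CO2. Diclofenac (5 µM) served as positive control. Bound percentage is given as mean±SD, n=6.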"}, "[4]": {"assay": "Plasma protein binding by equilibrium dialysis, human plasma", "format": "in vitro ADME", "details": "10 µM, means±SD, n=6", "method_in_brief": "as §1"}, "MDCK-MDR1 cells": {"tested_on": "MDCK-MDR1 cells", "assay": "Permeability on MDCK-MDR1 cell monolayer", "format": "in vitro ADME", "details": "MDCK-MDR1 monolayer, n=3"}, "P-gp": {"tested_on": "P-gp", "assay": "Permeability on MDCK-MDR1 cell monolayer", "format": "in vitro ADME", "details": "dog, MDCK-MDR1"}, "Plasma stability, rat": {"assay": "Plasma stability, rat", "format": "in vitro ADME", "method_in_brief": "(§2)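 Test-compound-spiked rat or human plasma was incubated 6 h at 37°C. Percent recovery was then determined, reported as mean±SD, n=6.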"}, "Plasma stability, human": {"assay": "Plasma stability, human", "format": "in vitro ADME", "method_in_brief": "as §2"}, "[5]": {"assay": "In vitro metabolism in rat liver microsomes", "format": "in vitro ADME"}, "[6]": {"assay": "In vitro metabolism in human liver microsomes", "format": "in vitro ADME"}, "[7]": {"assay": "In vitro metabolism in rat hepatocytes", "format": "in vitro ADME", "details": "rat, hepatocytes"}, "rat hepatocytes": {"tested_on": "rat hepatocytes", "assay": "In vitro metabolism in rat hepatocytes", "format": "in vitro ADME", "details": "rat hepatocytes, 0.5 µM"}, "[8]": {"assay": "In vitro metabolism in human hepatocytes", "format": "in vitro ADME", "details": "human, hepatocytes"}, "human hepatocytes": {"tested_on": "human hepatocytes", "assay": "In vitro metabolism in human hepatocytes", "format": "in vitro ADME", "details": "human hepatocytes, 0.5 µM, two separate experiments"}, "CYP2D6": {"molecular_target": "CYP2D6 (Homo sapiens, UniProt P10635)", "sequence (P10635 whole entry)": "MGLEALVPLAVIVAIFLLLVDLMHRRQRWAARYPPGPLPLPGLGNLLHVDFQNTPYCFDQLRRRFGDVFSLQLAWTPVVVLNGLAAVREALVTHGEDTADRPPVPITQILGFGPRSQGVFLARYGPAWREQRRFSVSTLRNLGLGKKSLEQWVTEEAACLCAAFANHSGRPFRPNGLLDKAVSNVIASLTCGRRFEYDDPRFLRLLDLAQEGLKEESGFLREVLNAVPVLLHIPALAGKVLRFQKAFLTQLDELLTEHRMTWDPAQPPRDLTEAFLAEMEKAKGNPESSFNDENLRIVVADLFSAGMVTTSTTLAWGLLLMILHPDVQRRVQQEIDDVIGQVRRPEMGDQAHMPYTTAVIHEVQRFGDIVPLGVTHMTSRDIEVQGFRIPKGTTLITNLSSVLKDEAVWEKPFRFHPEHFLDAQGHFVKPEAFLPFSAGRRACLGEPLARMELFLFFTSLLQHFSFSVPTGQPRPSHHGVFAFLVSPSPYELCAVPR", "assay": "CYP profiling with purified isozyme", "format": "in vitro ADME", "details": "purified human CYP2D6 isozyme (Cypex)", "method_in_brief": "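Purified human recombinant CYP isozyme ([…]) was pre-incubated 10 min, then run with 0.5 µM test compound and 2 mM NADPH in phosphate buffer at 37°C. CYP-specific probe substrates were incubated separately. Parent loss over time was measured by LC-MS/MS. Half-life came from nonlinear regression to a first-order decay equation.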"}, "CYP3A4": {"molecular_target": "CYP3A4 (Homo sapiens, UniProt P08684)", "sequence (P08684 whole entry)": "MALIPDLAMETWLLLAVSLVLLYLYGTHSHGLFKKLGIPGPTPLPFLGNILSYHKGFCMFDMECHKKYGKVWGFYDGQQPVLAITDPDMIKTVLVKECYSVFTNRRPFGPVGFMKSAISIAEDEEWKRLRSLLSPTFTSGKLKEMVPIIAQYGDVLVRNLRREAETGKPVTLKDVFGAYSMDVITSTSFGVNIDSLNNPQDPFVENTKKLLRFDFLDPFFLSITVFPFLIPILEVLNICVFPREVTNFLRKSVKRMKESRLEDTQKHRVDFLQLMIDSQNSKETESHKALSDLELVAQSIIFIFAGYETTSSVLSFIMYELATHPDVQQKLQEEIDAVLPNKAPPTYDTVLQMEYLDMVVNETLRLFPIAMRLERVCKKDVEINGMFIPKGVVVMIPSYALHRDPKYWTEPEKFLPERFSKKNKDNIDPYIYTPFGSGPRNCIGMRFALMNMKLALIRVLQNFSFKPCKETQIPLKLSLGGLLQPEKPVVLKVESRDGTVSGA", "assay": "CYP inhibition in human liver microsomes", "format": "in vitro ADME"}, "mice motor coordination": {"tested_on": "mice motor coordination", "assay": "Rota-rod test", "format": "in vivo", "details": "10 µg/kg iv, 3, 10 and 30 min after administration", "method_in_brief": "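Adult male Swiss Webster mice (~40 g) were trained 1 day and 1 h before testing. Only those staying ≥1 min without falling were used. Test compound (10 µg/kg) or saline was given iv via the orbital plexus, 6 mice per group. At 3, 10 and 30 min, falls were counted over a 4-min observation, with latency to each fall recorded.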"}, "mice": {"tested_on": "mice", "assay": "Acute toxicity test, single dose", "format": "in vivo", "details": "for Body temperature: 100 μg/kg ip", "method_in_brief": "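Female Swiss Webster mice (25–30 g), 6 per condition, got a single ip dose of 100 μg/kg test compound, with saline controls. Behaviour, motor coordination, muscle tone, CNS and autonomic signs, water and food intake and lethality were scored during the first hour, at 2, 4 and 8 h, then daily to day 14. Anal-probe body temperature was taken before dosing and at 30 and 60 min.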"}, "[9]": {"details": "single dose 100 μg/kg ip, 14 days observation"}},
  "note": "“And” between values parts separate entries of the source, which are not always exact repeats. Equal entries are not always repeated. Where two headings read alike, the source gives them in different places.",
  "data": [
    {"smiles": "CCOc1ccccc1OCCN[C@H](C)Cc1ccc(OC)c(S(N)(=O)=O)c1", "note": "[tamsulosin]", "values": [
      {"measurement": "Binding to human plasma proteins", "setting": "[1]", "value": "around 99%"}
    ]},
    {"smiles": "C=C[C@H]1C[N@@]2CC[C@H]1C[C@@H]2[C@@H](O)c1ccnc2ccc(OC)cc12", "note": "[quinidine, reference compound]", "values": [
      {"measurement": "Papp B→A at 129 min", "setting": "[2]", "value": "39.5 ± 2.8", "unit": "×10⁻⁶ cm/s"},
      {"measurement": "Papp A→B at 129 min", "setting": "[2]", "value": "0.19 ± 0.05", "unit": "×10⁻⁶ cm/s"}
    ]},
    {"smiles": "COc1ccc(CCN2CCN(c3ccccc3OC)CC2)cc1OC.Cl", "note": "[LDT5, 1-(2-methoxyphenyl)-4-[2-(3,4-dimethoxyphenyl)ethyl]piperazine monohydrochloride]", "values": [
      {"measurement": "solubility at 2 h", "setting": "Solubility at pH 7.4", "value": "≥ 100", "unit": "µM"},
      {"measurement": "Binding to plasma proteins", "setting": "[3]", "value": "80±2", "unit": "%"},
      {"measurement": "Binding to plasma proteins", "setting": "[4]", "value": "73±1", "unit": "%"},
      {"measurement": "Papp B→A at 129 min", "setting": "[2]", "value": "32.4 ± 1.1", "unit": "×10⁻⁶ cm/s"},
      {"measurement": "Papp A→B at 129 min", "setting": "[2]", "value": "~32", "unit": "×10⁻⁶ cm/s"},
      {"measurement": "Papp apical to basolateral", "setting": "MDCK-MDR1 cells", "value": "32.2±1.1 ×10^-6 cm/s"},
      {"measurement": "efflux ratio at 129 min", "setting": "P-gp", "value": 1},
      {"measurement": "recovery at 6 h", "setting": "Plasma stability, rat", "value": "87 ± 4", "unit": "%"},
      {"measurement": "recovery at 6 h", "setting": "Plasma stability, human", "value": "91 ± 4", "unit": "%"},
      {"measurement": "half-life at 0.5 µM", "setting": "[5]; male, Sprague Dawley, rat, liver microsomes", "value": 10, "unit": "min"},
      {"measurement": "Intrinsic clearance", "setting": "[5]; rat liver microsomes, 0.5 µM, two separate experiments", "value": "6.4 mL·min^-1·g liver^-1 and 6.7 mL·min^-1·g liver^-1"},
      {"measurement": "half-life at 0.5 µM", "setting": "[6]; both, human, liver microsomes", "value": "> 30", "unit": "min"},
      {"measurement": "Intrinsic clearance", "setting": "[6]; human liver microsomes, 0.5 µM", "value": "< 0.6", "unit": "mL·min^-1·g liver^-1"},
      {"measurement": "half-life at 0.5 µM", "setting": "[7]", "value": 11, "unit": "min"},
      {"measurement": "Intrinsic clearance", "setting": "rat hepatocytes", "value": "> 2", "unit": "mL·min^-1·g liver^-1"},
      {"measurement": "half-life at 0.5 µM", "setting": "[8]", "value": 120, "unit": "min"},
      {"measurement": "Intrinsic clearance", "setting": "human hepatocytes", "value": "< 0.2 mL·min^-1·g liver^-1 and 0.22 mL·min^-1·g liver^-1"},
      {"measurement": "half-life at 0.5 µM", "setting": "CYP2D6", "value": 5, "unit": "min"},
      {"measurement": "IC50", "setting": "CYP3A4", "value": "> 100", "unit": "µM"},
      {"measurement": "IC50", "setting": "CYP3A4; read-out: IC50 CYP3A4, human liver microsomes, substrate testosterone", "value": "> 100", "unit": "µM"},
      {"measurement": "Effect on motor coordination (rota-rod)", "setting": "mice motor coordination", "value": "no acute effect on mice motor coordination"},
      {"measurement": "Body temperature", "setting": "mice; 30 min after administration", "value": "35.5±0.2", "unit": "°C"},
      {"measurement": "Body temperature", "setting": "mice; 60 min after administration", "value": "35.17±0.31", "unit": "°C"},
      {"measurement": "Changes in behavior", "setting": "mice; [9]", "value": "no changes in behavior"},
      {"measurement": "Lethality", "setting": "mice; [9]", "value": "no lethality"}
    ]}
  ]
}
